≈ marks a conversion by molar mass, not a printed value. Calls of active or inactive are those of the source. The calls are words filed in the database; no cut-off is given here.
What was measured:
[1] = tested on: Bacteroides thetaiotaomicron; test: Bactericidal activity against beta lactamase-positive Bacteroides thetaiotaomicron isolated from intra-abdominal infection and pelvic inflammatory disease patients assessed as bacterial killing at 2 times MIC after 48 hrs by time kill analysis; format: functional
In short: (§1)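 Macrodilution time-kill in prereduced brucella broth with 5% laked horse blood, hemin 5 μg/ml and vitamin K1 1 μg/ml, at final inoculum 10^6–10^7 CFU/ml. […] Viable counts were taken at 6, 12, 24 and 48 h on plates incubated 48 h anaerobically. 99.9% kill was taken as bactericidal.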

[2] = tested on: Clostridium cadaveris; test: Antimicrobial activity against Clostridium cadaveris isolated from intra-abdominal infection and pelvic inflammatory disease patients after 48 hrs by agar dilution method; format: functional
In short: (§2)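 CLSI agar dilution on brucella blood agar supplemented with laked sheep blood, hemin and vitamin K. Inocula of about 1 × 10^5 CFU/spot were applied by Steers replicator, and plates were incubated 48 h at 35°C in an anaerobic glove box. MIC was the concentration giving marked growth reduction versus the anaerobic control plate. QC strains were included each run, and β-lactamase was detected by Cefinase disk.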

[3] = tested on: Clostridium paraputrificum; test: Antimicrobial activity against Clostridium paraputrificum isolated from intra-abdominal infection and pelvic inflammatory disease patients after 48 hrs by agar dilution method; format: functional; in short: as §2
[4] = tested on: Prevotella intermedia; test: Antimicrobial activity against beta lactamase-positive Prevotella intermedia isolated from intra-abdominal infection and pelvic inflammatory disease patients after 48 hrs by time kill analysis; format: functional
In short: (§3)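 The MIC was read by inspecting macrodilution time-kill tubes. Vials held prereduced brucella broth with 5% laked horse blood cells, hemin 5 μg/ml and vitamin K1 1 μg/ml. Final inoculum was 10^6–10^7 CFU/ml, prepared inside the anaerobe chamber. Vials were incubated 48 h at 35°C in a shaking water bath.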

[5] = tested on: Finegoldia magna; test: Bactericidal activity against beta lactamase-positive Finegoldia magna isolated from intra-abdominal infection and pelvic inflammatory disease patients assessed as 99.9% bacterial killing at 2 times MIC after 48 hrs by time kill analysis; format: functional, organism-based; in short: as §1
[6] = tested on: Porphyromonas gingivalis; test: Antimicrobial activity against Porphyromonas gingivalis isolated from intra-abdominal infection and pelvic inflammatory disease patients after 48 hrs by agar dilution method; format: functional; in short: as §2
[7] = tested on: Finegoldia magna; test: Antimicrobial activity against Finegoldia magna isolated from intra-abdominal infection and pelvic inflammatory disease patients after 48 hrs by agar dilution method; format: functional; in short: as §2
[8] = tested on: Prevotella intermedia; test: Antimicrobial activity against beta lactamase-positive Prevotella intermedia isolated from intra-abdominal infection and pelvic inflammatory disease patients after 48 hrs by agar dilution method; format: functional; in short: as §2
[9] = tested on: Prevotella bivia; test: Antimicrobial activity against beta lactamase-positive Prevotella bivia isolated from intra-abdominal infection and pelvic inflammatory disease patients after 48 hrs by agar dilution method; format: functional; in short: as §2
[10] = tested on: Bacteroides thetaiotaomicron; test: Antimicrobial activity against beta lactamase-positive Bacteroides thetaiotaomicron isolated from intra-abdominal infection and pelvic inflammatory disease patients after 48 hrs by agar dilution method; format: functional; in short: as §2
[11] = tested on: Parvimonas micra; test: Antimicrobial activity against Micromonas micros isolated from intra-abdominal infection and pelvic inflammatory disease patients after 48 hrs by agar dilution method; format: functional; in short: as §2
[12] = tested on: Prevotella intermedia; test: Bactericidal activity against beta lactamase-positive Prevotella intermedia isolated from intra-abdominal infection and pelvic inflammatory disease patients assessed as bacterial killing at MIC after 24 hrs by time kill analysis; format: functional
In short: (§4)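 Anaerobic macrodilution time-kill. Inoculum from brucella blood plates, prepared and diluted in prereduced brucella broth inside the anaerobe chamber. Final 10^6 to 10^7 CFU/ml in prereduced brucella broth with 5% laked horse blood cells, 5 μg/ml hemin and 1 μg/ml vitamin K1. […] Shaken at 35°C for 48 h. Viable counts taken at 6, 12, 24 and 48 h. 99.9% kill taken as bactericidal.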

[13] = tested on: Bacteroides fragilis; test: Bactericidal activity against beta lactamase-positive Bacteroides fragilis isolated from intra-abdominal infection and pelvic inflammatory disease patients assessed as bacterial killing at 2 times MIC after 48 hrs by time kill analysis; format: functional; in short: as §1
[14] = tested on: Fusobacterium nucleatum; test: Bactericidal activity against beta lactamase-positive Fusobacterium nucleatum isolated from intra-abdominal infection and pelvic inflammatory disease patients assessed as bacterial killing at 2 times MIC after 48 hrs by time kill analysis; format: functional; in short: as §4
[15] = tested on: Phocaeicola vulgatus; test: Antimicrobial activity against beta lactamase-positive Bacteroides vulgatus isolated from intra-abdominal infection and pelvic inflammatory disease patients after 48 hrs by agar dilution method; format: functional; in short: as §2
[16] = tested on: Clostridium perfringens; test: Antimicrobial activity against Clostridium perfringens isolated from intra-abdominal infection and pelvic inflammatory disease patients after 48 hrs by time kill analysis; format: functional
In short: (§5)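 Macrodilution in prereduced brucella broth with 5% laked horse blood cells, 5 μg/ml hemin and 1 μg/ml vitamin K1. Final inoculum 10^6 to 10^7 CFU/ml, prepared inside the anaerobe chamber. Vials incubated 48 h at 35°C in a shaking water bath. MIC read by inspecting the time-kill tubes, alongside an antibiotic-free growth control.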

[17] = tested on: Fusobacterium nucleatum; test: Bactericidal activity against beta lactamase-positive Fusobacterium nucleatum isolated from intra-abdominal infection and pelvic inflammatory disease patients assessed as bacterial killing at MIC after 24 hrs by time kill analysis; format: functional; in short: as §4
[18] = tested on: Prevotella nigrescens; test: Antimicrobial activity against beta lactamase-positive Prevotella nigrescens isolated from intra-abdominal infection and pelvic inflammatory disease patients after 48 hrs by agar dilution method; format: functional; in short: as §2
[19] = tested on: Porphyromonas levii; test: Antimicrobial activity against Porphyromonas levii isolated from intra-abdominal infection and pelvic inflammatory disease patients after 48 hrs by agar dilution method; format: functional; in short: as §2
[20] = tested on: Fusobacterium varium; test: Antimicrobial activity against Fusobacterium varium isolated from intra-abdominal infection and pelvic inflammatory disease patients after 48 hrs by agar dilution method; format: functional; in short: as §2
[21] = tested on: Bacteroides ovatus; test: Antimicrobial activity against beta lactamase-positive Bacteroides ovatus isolated from intra-abdominal infection and pelvic inflammatory disease patients after 48 hrs by agar dilution method; format: functional; in short: as §2
[22] = tested on: Prevotella buccae; test: Antimicrobial activity against beta lactamase-positive Prevotella buccae isolated from intra-abdominal infection and pelvic inflammatory disease patients after 48 hrs by agar dilution method; format: functional; conditions: Segatella buccae; in short: as §2
[23] = tested on: Clostridioides difficile; test: Antimicrobial activity against Clostridium difficile isolated from intra-abdominal infection and pelvic inflammatory disease patients after 48 hrs by time kill analysis; format: functional; in short: as §5
[24] = tested on: Finegoldia magna; test: Bactericidal activity against beta lactamase-positive Finegoldia magna isolated from intra-abdominal infection and pelvic inflammatory disease patients assessed as bacterial killing at MIC after 24 hrs by time kill analysis; format: functional; in short: as §4
[25] = tested on: Clostridioides difficile; test: Bactericidal activity against Clostridium difficile isolated from intra-abdominal infection and pelvic inflammatory disease patients assessed as bacterial killing at 2 times MIC after 48 hrs by time kill analysis; format: functional; in short: as §1
[26] = tested on: Finegoldia magna; test: Bactericidal activity against beta lactamase-positive Finegoldia magna isolated from intra-abdominal infection and pelvic inflammatory disease patients assessed as bacterial killing at 2 times MIC after 48 hrs by time kill analysis; format: functional; in short: as §4
[27] = tested on: Anaerococcus tetradius; test: Antimicrobial activity against Anaerococcus tetradius isolated from intra-abdominal infection and pelvic inflammatory disease patients after 48 hrs by agar dilution method; format: functional; in short: as §2
[28] = tested on: Bacteroides thetaiotaomicron; test: Bactericidal activity against beta lactamase-positive Bacteroides thetaiotaomicron isolated from intra-abdominal infection and pelvic inflammatory disease patients assessed as bacterial killing at MIC after 24 hrs by time kill analysis; format: functional; in short: as §1
[29] = tested on: Finegoldia magna; test: Antimicrobial activity against beta lactamase-positive Finegoldia magna isolated from intra-abdominal infection and pelvic inflammatory disease patients after 48 hrs by time kill analysis; format: functional; in short: as §3
[30] = tested on: Paeniclostridium sordellii; test: Antimicrobial activity against Clostridium sordellii isolated from intra-abdominal infection and pelvic inflammatory disease patients after 48 hrs by agar dilution method; format: functional; conditions: Paraclostridium sordellii; in short: as §2

Work on `C[C@@H](O)[C@H]1C(=O)N2C(C(=O)O)=C(SCCNC=N)C[C@H]12` [IMIPENEM ANHYDROUS] yielded an Activity [1] of 99%, an MIC [2] of 0.125 µg/mL (≈ 0.418 µM) and an MIC [3] of 0.5 µg/mL (≈ 1.67 µM). The MIC [4] was 0.03 µg/mL (≈ 0.1 µM), the Activity [5] was “inactive” and the MIC [6] was ≤ 0.016 µg/mL. It also gave an MIC50 [7] of 0.06 µg/mL (≈ 0.2 µM), an MIC90 [7] of 0.06 µg/mL (≈ 0.2 µM) and an MIC50 [8] of 0.03 µg/mL (≈ 0.1 µM). The MIC90 [8] was 0.125 µg/mL (≈ 0.418 µM), the MIC50 [9] was 0.03 µg/mL (≈ 0.1 µM) and the MIC90 [9] was 0.06 µg/mL (≈ 0.2 µM). The MIC [10] was 0.25 µg/mL (≈ 0.835 µM), the MIC50 [10] was 0.25 µg/mL (≈ 0.835 µM) and the MIC90 [10] was 0.5 µg/mL (≈ 1.67 µM). It also gave an MIC [11] of 0.03 µg/mL (≈ 0.1 µM), an MIC50 [11] of 0.03 µg/mL (≈ 0.1 µM) and an MIC90 [11] of 0.06 µg/mL (≈ 0.2 µM). The Activity [12] was 90%, the Activity [13] was 99% and the Activity [14] was 99%. It also gave an MIC50 [15] of 0.5 µg/mL (≈ 1.67 µM), an MIC90 [15] of 1 µg/mL (≈ 3.34 µM) and an MIC [16] of 0.06 µg/mL (≈ 0.2 µM). The Activity [17] was 90%, the MIC50 [18] was 0.03 µg/mL (≈ 0.1 µM) and the MIC90 [18] was 0.03 µg/mL (≈ 0.1 µM). The MIC [19] was ≤ 0.016 µg/mL, the MIC50 [20] was 1 µg/mL (≈ 3.34 µM) and the MIC90 [20] was 1 µg/mL (≈ 3.34 µM). The MIC50 [21] was 0.25 µg/mL (≈ 0.835 µM), the MIC90 [21] was 0.5 µg/mL (≈ 1.67 µM) and the MIC [22] was 0.03 µg/mL (≈ 0.1 µM). It also gave an MIC50 [22] of 0.03 µg/mL (≈ 0.1 µM), an MIC90 [22] of 0.03 µg/mL (≈ 0.1 µM) and an MIC [23] of 4 µg/mL (≈ 13.4 µM). For the same compound, the Activity [24] was 90%, the Activity [25] was 99% and the Activity [26] was 99%. The MIC50 [27] was 0.03 µg/mL (≈ 0.1 µM), the Activity [28] was 90% and the MIC [29] was 0.06 µg/mL (≈ 0.2 µM). It also gave an MIC [30] of 0.125 µg/mL (≈ 0.418 µM).
In the case of `C[C@@H](O)[C@H]1C(=O)N2C(C(=O)O)=C(S[C@@H]3CN[C@H](C(=O)Nc4cccc(C(=O)O)c4)C3)[C@H](C)[C@H]12`, the Activity [1] is reported as 99%, the MIC [2] is reported as ≤ 0.016 µg/mL and the MIC [3] is reported as 0.125 µg/mL (≈ 0.263 µM). The MIC [4] was 0.03 µg/mL (≈ 0.0631 µM), the Activity [5] was “inactive” and the MIC [6] was ≤ 0.016 µg/mL. It also gave an MIC50 [7] of 0.06 µg/mL (≈ 0.126 µM), an MIC90 [7] of 0.06 µg/mL (≈ 0.126 µM) and an MIC50 [8] of 0.03 µg/mL (≈ 0.0631 µM). The MIC90 [8] was 0.25 µg/mL (≈ 0.526 µM), the MIC50 [9] was 0.25 µg/mL (≈ 0.526 µM) and the MIC90 [9] was 0.25 µg/mL (≈ 0.526 µM). The MIC [10] was 0.5 µg/mL (≈ 1.05 µM), the MIC50 [10] was 0.5 µg/mL (≈ 1.05 µM) and the MIC90 [10] was 1 µg/mL (≈ 2.1 µM). For the same compound, the MIC50 [11] was 0.03 µg/mL (≈ 0.0631 µM), the MIC90 [11] was 0.125 µg/mL (≈ 0.263 µM) and the Activity [12] was 90%. The Activity [13] was 99%, the Activity [14] was 99% and the MIC50 [15] was 0.125 µg/mL (≈ 0.263 µM). For the same compound, the MIC90 [15] was 2 µg/mL (≈ 4.21 µM), the MIC [16] was 0.125 µg/mL (≈ 0.263 µM) and the Activity [17] was 90%. The MIC50 [18] was 0.03 µg/mL (≈ 0.0631 µM), the MIC90 [18] was 0.06 µg/mL (≈ 0.126 µM) and the MIC [19] was ≤ 0.016 µg/mL. The MIC [20] was 0.06 µg/mL (≈ 0.126 µM), the MIC50 [20] was 0.06 µg/mL (≈ 0.126 µM) and the MIC90 [20] was 0.125 µg/mL (≈ 0.263 µM). The MIC [21] was 0.5 µg/mL (≈ 1.05 µM), the MIC50 [21] was 0.5 µg/mL (≈ 1.05 µM) and the MIC90 [21] was 2 µg/mL (≈ 4.21 µM). It also gave an MIC50 [22] of 0.125 µg/mL (≈ 0.263 µM), an MIC90 [22] of 0.125 µg/mL (≈ 0.263 µM) and an MIC [23] of 4 µg/mL (≈ 8.41 µM). It also gave an Activity [24] of 90%, an Activity [25] of 99% and an Activity [26] of 99%. It also gave an MIC [27] of 0.06 µg/mL (≈ 0.126 µM), an MIC50 [27] of 0.06 µg/mL (≈ 0.126 µM) and an Activity [28] of 90%. The MIC [29] was 0.03 µg/mL (≈ 0.0631 µM) and the MIC [30] was 0.03 µg/mL (≈ 0.0631 µM).
